Results from EPA's CvTdb concentration-time database.

Assays:
human = assay: concentration in blood after dosing; negative times count back from the end of exposure; details: dosed: methylethylketone, inhalation, duration: 4 hr, male
Outline: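 Concentration-versus-time or amount-versus-time points were compiled from published in vivo toxicokinetic studies and from two structured collections. The studies were found by PubMed searching, classifier screening and manual review. Points were mostly digitised from plot screenshots with WebPlotDigitizer, otherwise copied from tables, and kept in the reported units. Dose, route, subject details and medium were curated by hand from each paper, and sampling and analytical methods follow each source and were often unreported.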

Rat [1] = assay: concentration in plasma after dosing; details: dosed: Isoeugenol, 17 mg/kg, oral, Male, F344/N
Rat [2] = assay: concentration in plasma after dosing; details: dosed: Isoeugenol, 17 mg/kg, oral, Female, F344/N
Rat [3] = assay: concentration in plasma after dosing; details: dosed: Tetralin, 20 mg/kg, iv, Female, Harlan Sprague Dawley
Rat [4] = assay: concentration in plasma after dosing; details: 2 h; dosed: Tetralin; 2 mg/kg; iv; Male; Harlan Sprague Dawley
Rat [5] = assay: concentration in plasma after dosing; details: dosed: Tetralin, 20 mg/kg, iv, Female, Harlan Sprague Dawley; remark: listed apart in the source
Rat [6] = assay: concentration in plasma after dosing; details: dosed: Tetralin, 2 mg/kg, iv, Male, Harlan Sprague Dawley
Rat [7] = assay: concentration in plasma after dosing; details: dosed: Tetralin, 2 mg/kg, iv, Male, F344
Rat [8] = assay: concentration in plasma after dosing; details: dosed: Tetralin, 2 mg/kg, iv, Male, Harlan Sprague Dawley; remark: listed apart in the source

CCC(C)=O [methylethylketone]
human
Details	concentration in blood [µM]
0.1373 h, 400 ppm	216
0.1381 h, 200 ppm	70.4
0.1632 h, 25 ppm	2.96
0.1664 h, 25 ppm	3.3
0.3028 h, 200 ppm	74.4
0.3068 h, 400 ppm	201
0.3094 h, 200 ppm	54.5
0.3251 h, 25 ppm	2.53
0.3266 h, 25 ppm	2.69
0.4719 h, 200 ppm	65.3
0.4774 h, 25 ppm	2.09
0.4845 h, 200 ppm	49.1
0.4885 h, 25 ppm	2.26
0.9614 h, 200 ppm	40.1
0.9652 h, 200 ppm	50.5
0.9754 h, 400 ppm	150
0.9842 h, 25 ppm	1.52
0.985 h, 25 ppm	1.61
1.481 h, 200 ppm	44.7
1.482 h, 200 ppm	22.9
1.484 h, 400 ppm	121
1.968 h, 200 ppm	25.4
1.969 h, 200 ppm	17.2
1.978 h, 400 ppm	115
1.982 h, 25 ppm	0.771
1.983 h, 25 ppm	0.828
2.965 h, 200 ppm	24.3
2.966 h, 200 ppm	14.6
2.966 h, 400 ppm	98.4
2.996 h, 25 ppm	0.635
3 h, 25 ppm	0.521
3.971 h, 200 ppm	9.24
3.974 h, 200 ppm	5.93
4.006 h, 25 ppm	0.63
4.01 h, 25 ppm	0.532
4.323 h, 400 ppm	48
4.987 h, 400 ppm	33.2
5.414 h, 200 ppm	3.68
5.418 h, 200 ppm	2.75
7.74 h, 200 ppm	1.75
28 min, 400 ppm	171

human, during exposure
Details	concentration in blood [µM]
-122 s, 25 ppm	4.68
-83 s, 200 ppm	100
-69 s, 25 ppm	4.74
-46 s, 400 ppm	230
-3.994 h, 25 ppm	0.18
-3.993 h, 25 ppm	0.263
-3.835 h, 25 ppm	1.85
-3.83 h, 400 ppm	47.8
-3.827 h, 25 ppm	2.22
-3.739 h, 200 ppm	24.1
-3.681 h, 25 ppm	2.14
-3.67 h, 25 ppm	2.79
-3.661 h, 400 ppm	68.3
-3.508 h, 25 ppm	2.38
-3.505 h, 25 ppm	2.71
-3.477 h, 400 ppm	80
-3.248 h, 200 ppm	54.2
-3.243 h, 200 ppm	41.8
-2.997 h, 25 ppm	3.29
-2.993 h, 25 ppm	2.68
-2.992 h, 400 ppm	112
-2.506 h, 200 ppm	55
-2.505 h, 200 ppm	58.5
-2.503 h, 400 ppm	162
-2.017 h, 25 ppm	3.04
-2.012 h, 25 ppm	3.56
-1.994 h, 400 ppm	177
-1.527 h, 200 ppm	81.5
-1.508 h, 200 ppm	69.5
-1.022 h, 25 ppm	4.44
-1.012 h, 25 ppm	4.01
-1.006 h, 400 ppm	215
-1 min, 200 ppm	93
-0.7876 h, 200 ppm	88.3
-0.7835 h, 200 ppm	86.7

C/C=C/c1ccc(O)c(OC)c1 [Isoeugenol]
concentration in plasma [µg/mL]
Details	3 h	8 h	10 min	20 min
Rat [1]	0.0172	–	0.22	–
Rat [2]	–	0.0318	–	0.311

c1ccc2c(c1)CCCC2 [Tetralin]
Details	concentration in plasma [µg/g]
Rat [3], 4 h	0.216
Rat [3], 5 min	22.1
Rat [5], 0.75 h	2.33
Rat [5], 12 h	0.0285
Rat [6], 0.5033 h	0.208
Rat [6], 8 h	0.00401
Rat [7], 0.75 h	0.134
Rat [7], 12 h	0.00182
Rat [8], 1 h	0.0468
Rat [8], 24 h	0.00083

Details	concentration in plasma [µg/g]
Rat [4]	0.0179
